Results as given in ChEMBL document CHEMBL3808334, “Synthesis and in vitro evaluation of novel triazine analogues as anticancer agents and their interaction studies with bovine serum albumin” (Eur J Med Chem, 2016).

What was measured:
Type in all cases: functional
[1] = Growth inhibition of human SNB19 cells incubated for 48 hrs by sulforhodamine B assay; conditions: SNB-19, 48 h
Summary of the method: (§1)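 Cells were plated at 5,000–40,000 per well according to doubling time and preincubated 24 h at 37 °C in 5% CO2; time-zero plates were then TCA-fixed. Five concentrations (10-fold or ½-log dilutions, DMSO stock) were incubated 48 h. Cells were TCA-fixed, stained with 0.4% SRB and read at 515 nm. GI50 was taken where [(Ti−Tz)/(C−Tz)]×100 = 50.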

[2] = Growth inhibition of human OVCAR3 cells incubated for 48 hrs by sulforhodamine B assay; conditions: OVCAR-3, 48 h; summary of the method: as §1
SK-MEL-2 = assay: Growth inhibition of human SK-MEL-2 cells assessed as cell growth at 10^-8 M incubated for 48 hrs by sulforhodamine B assay; conditions: SK-MEL-2, 48 h, read-out: Activity
[3] = Growth inhibition of human MOLT4 cells assessed as cell growth at 10^-7 M incubated for 48 hrs by sulforhodamine B assay; conditions: MOLT-4, 48 h, read-out: Activity
Summary of the method: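 Cells plated at 5,000–40,000/well according to doubling time and preincubated 24 h at 37 °C, 5% CO₂, with time-zero plates TCA-fixed. Drugs were kept as DMSO concentrates at 400× the top concentration and diluted in medium with 50 µg/ml gentamicin. Five 10-fold or ½-log dilutions were run for 48 h, followed by SRB staining and A515. Percent growth = (Ti−Tz)/(C−Tz)×100, or (Ti−Tz)/Tz×100 when Ti<Tz.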

[4] = Growth inhibition of human MOLT4 cells assessed as cell growth at 10^-4 M incubated for 48 hrs by sulforhodamine B assay; conditions: MOLT-4, 48 h, read-out: Activity
[5] = Growth inhibition of human SW620 cells assessed as cell growth at 10^-4 M incubated for 48 hrs by sulforhodamine B assay; conditions: SW-620, 48 h, read-out: Activity
[6] = Growth inhibition of human SF539 cells assessed as cell growth at 10^-4 M incubated for 48 hrs by sulforhodamine B assay; conditions: SF-539, 48 h, read-out: Activity
[7] = Growth inhibition of human SF268 cells assessed as cell growth at 10^-7 M incubated for 48 hrs by sulforhodamine B assay; conditions: SF-268, 48 h, read-out: Activity
Malme-3M = assay: Growth inhibition of human MALME-3M cells assessed as cell growth at 10^-4 M incubated for 48 hrs by sulforhodamine B assay; conditions: read-out: Activity
[8] = Growth inhibition of human OVCAR4 cells assessed as cell growth at 10^-4 M incubated for 48 hrs by sulforhodamine B assay; conditions: OVCAR-4, 48 h, read-out: Activity
[9] = Growth inhibition of human OVCAR5 cells assessed as cell growth at 10^-4 M incubated for 48 hrs by sulforhodamine B assay; conditions: OVCAR-5, 48 h, read-out: Activity
MDA-MB-468 = assay: Growth inhibition of human MDA-MB-468 cells assessed as cell growth at 10 uM incubated for 48 hrs by sulforhodamine B assay; conditions: MDA-MB-468, 48 h, read-out: Activity
K562 [10] = assay: Growth inhibition of human K562 cells assessed as cell growth at 10^-8 M incubated for 48 hrs by sulforhodamine B assay; conditions: K562, 48 h, read-out: Activity
A498 = assay: Growth inhibition of human A498 cells assessed as cell growth at 10^-7 M incubated for 48 hrs by sulforhodamine B assay; conditions: A498, 48 h, read-out: Activity
Summary of the method: (§2)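 Five-dose assay: five concentrations from 10-fold or ½-log serial dilutions. Cells are plated at 5,000–40,000 per well according to doubling time, grown 24 h, then exposed 48 h at 37 °C, 5% CO₂. Fixed with cold 50% TCA (final addition) for 60 min at 4 °C and stained with 0.4% SRB in 1% acetic acid. Bound dye is solubilized in 10 mM Tris base and read at 515 nm. GI₅₀ is where [(Ti−Tz)/(C−Tz)]×100 = 50, with a time-zero plate as Tz.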

[11] = Growth inhibition of human TK10 cells assessed as cell growth at 10^-7 M incubated for 48 hrs by sulforhodamine B assay; conditions: TK-10, 48 h, read-out: Activity
K562 [12] = assay: Growth inhibition of human K562 cells assessed as cell growth at 10^-6 M incubated for 48 hrs by sulforhodamine B assay; conditions: K562, 48 h, read-out: Activity
[13] = Growth inhibition of human HCT15 cells assessed as cell growth at 10^-8 M incubated for 48 hrs by sulforhodamine B assay; conditions: HCT-15, 48 h, read-out: Activity
Summary of the method: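 Cells seeded at 5,000–40,000/well according to doubling time and preincubated 24 h at 37 °C, 5% CO2. Time-zero plates were TCA-fixed. DMSO concentrate was diluted in medium with 50 µg/ml gentamicin to give five concentrations (10-fold or ½ log steps), then exposed 48 h. Cells were TCA-fixed, stained with 0.4% SRB and read at 515 nm. Percent growth was taken against time-zero and control; GI50, TGI and LC50 derived.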

KM12 = assay: Growth inhibition of human KM12 cells assessed as cell growth at 10^-8 M incubated for 48 hrs by sulforhodamine B assay; conditions: KM12, 48 h, read-out: Activity
[14] = Growth inhibition of human SF295 cells assessed as cell growth at 10^-6 M incubated for 48 hrs by sulforhodamine B assay; conditions: SF-295, 48 h, read-out: Activity
[15] = Growth inhibition of human SNB75 cells assessed as cell growth at 10^-6 M incubated for 48 hrs by sulforhodamine B assay; conditions: SNB-75, 48 h, read-out: Activity
K562 [16] = assay: Growth inhibition of human K562 cells assessed as cell growth at 10^-5 M incubated for 48 hrs by sulforhodamine B assay; conditions: K562, 48 h, read-out: Activity
A549 = assay: Growth inhibition of human A549/ATCC cells assessed as cell growth at 10^-5 M incubated for 48 hrs by sulforhodamine B assay; conditions: A549, 48 h, read-out: Activity; summary of the method: as §2
NCI-H23 = assay: Growth inhibition of human NCI-H23 cells assessed as cell growth at 10^-5 M incubated for 48 hrs by sulforhodamine B assay; conditions: NCI-H23, 48 h, read-out: Activity
NCI-H322M = assay: Growth inhibition of human NCI-H322M cells assessed as cell growth at 10^-5 M incubated for 48 hrs by sulforhodamine B assay; conditions: read-out: Activity
[17] = Growth inhibition of human SF268 cells assessed as cell growth at 10^-5 M incubated for 48 hrs by sulforhodamine B assay; conditions: SF-268, 48 h, read-out: Activity
[18] = Growth inhibition of human UACC62 cells assessed as cell growth at 10^-5 M incubated for 48 hrs by sulforhodamine B assay; conditions: UACC-62, 48 h, read-out: Activity
[19] = Growth inhibition of human prostate cancer cells incubated for 48 hrs by sulforhodamine B assay; conditions: Cancer cell lines; for CC50: read-out: LC50 (the source's name)
[20] = read-out: LC50 (the source's name)
[21] = read-out: pLC50 (the source's name) (converted)

SMILES | GI50 ([1]; read-out: GI50) | GI50 ([1]; read-out: pGI50 (converted)) | GI50 ([2]; read-out: GI50) | TGI ([2]; read-out: TGI) | GI50 ([2]; read-out: pGI50 (converted)) | TGI ([2]; read-out: pTGI (converted)) | growth at 0.01 µM (SK-MEL-2) | growth at 0.1 µM [3] | growth at 100 µM [4] | growth at 100 µM [5] | growth at 100 µM [6] | growth at 0.1 µM [7] | growth at 100 µM (Malme-3M) | growth at 100 µM [8] | growth at 100 µM [9] | growth at 10 µM (MDA-MB-468) | growth at 0.01 µM (K562 [10]) | growth at 0.1 µM (A498) | growth at 0.1 µM [11] | growth at 1 µM (K562 [12]) | other results
c1ccc(-c2nc(Nc3ccc(-c4nc5ccccc5[nH]4)cc3)nc(N3CCOCC3)n2)cc1 | 1.96 µM | 1.95 µM | 1.52 µM | 2.98 µM | 1.51 µM | 2.95 µM | 105% | 79% | -52% | -84% | -90% | 92% | -54% | -98% | -75% | -62.7% | 86% | 84% | 106% | -2% | TGI ([1]; read-out: TGI): 4.32 µM; TGI ([1]; read-out: pTGI (converted)): 4.37 µM; CC50 [2, 20]: 5.83 µM; CC50 [2, 21]: 5.89 µM; growth at 0.01 µM [13]: 96%; growth at 0.01 µM (KM12): 98%; growth at 1 µM [14]: 64%; growth at 1 µM [15]: 88%; growth at 10 µM (K562 [16]): -54%; growth at 10 µM (A549): -63%; growth at 10 µM (NCI-H23): -44%; growth at 10 µM (NCI-H322M): -79%; growth at 10 µM [17]: -83%; growth at 10 µM [18]: -71%; GI50 [19]: 1.51 µM; TGI [19]: 3.07 µM; CC50 [19]: 6.25 µM
Fc1ccc(-c2nc(Nc3ccc(-c4nc5ccccc5[nH]4)cc3)nc(N3CCOCC3)n2)cc1 | 3.49 µM | 3.47 µM | 1.82 µM | 3.91 µM | 1.82 µM | 3.89 µM | 103% | 96% | -33% | -44% | -84% | 96% | -58% | -23% | -31% | -1.23% | 104% | 83% | 88% | 101% | CC50 [1, 20]: > 100 µM; TGI ([1]; read-out: TGI): > 100 µM; CC50 [1, 21]: > 100 µM; TGI ([1]; read-out: pTGI (converted)): > 100 µM; growth at 0.01 µM [13]: 97%; growth at 0.01 µM (KM12): 95%; growth at 1 µM [14]: 72%; growth at 1 µM [15]: 67%; growth at 10 µM (K562 [16]): -31%; growth at 10 µM (A549): 3%; growth at 10 µM (NCI-H322M): 16%; growth at 10 µM [17]: 3%; growth at 10 µM [18]: -70%; GI50 [19]: 3.46 µM; TGI [19]: 6.66 µM; CC50 [19]: > 100 µM
Clc1ccc(-c2nc(Nc3ccc(-c4nc5ccccc5[nH]4)cc3)nc(N3CCOCC3)n2)cc1 | 0.379 µM | 0.38 µM | 0.374 µM | 1.37 µM | 0.372 µM | 1.38 µM | 99% | 90% | -41% | -63% | -38% | 96% | -16% | -51% | -16% | -84% | 96% | 82% | 92% | -63% | CC50 [2, 20]: 3.99 µM; CC50 [2, 21]: 3.98 µM; growth at 0.01 µM [13]: 96%; growth at 0.01 µM (KM12): 98%; growth at 1 µM [14]: 77%; growth at 1 µM [15]: 95%; growth at 10 µM (K562 [16]): -70%; growth at 10 µM (A549): -81%; growth at 10 µM (NCI-H23): -66%; growth at 10 µM (NCI-H322M): -80%; growth at 10 µM [17]: -80%; growth at 10 µM [18]: -77%; GI50 [19]: 0.41 µM; TGI [19]: 1.49 µM; CC50 [19]: 4.33 µM
c1ccc2[nH]c(-c3ccc(Nc4nc(N5CCCCC5)nc(N5CCOCC5)n4)cc3)nc2c1 | 3.73 µM | 3.72 µM | 2.4 µM | 6.19 µM | 2.4 µM | 6.17 µM | 97% | 100% | -34% | -53% | -76% | 98% | -80% | -32% | -18% | -3.66% | 103% | 81% | 93% | 109% | CC50 [1, 20]: > 100 µM; TGI ([1]; read-out: TGI): 81.9 µM; CC50 [1, 21]: > 100 µM; TGI ([1]; read-out: pTGI (converted)): 81.3 µM; CC50 [2, 20]: > 100 µM; CC50 [2, 21]: > 100 µM; growth at 0.01 µM [13]: 95%; growth at 0.01 µM (KM12): 101%; growth at 1 µM [14]: 84%; growth at 1 µM [15]: 69%; growth at 10 µM (K562 [16]): -21%; growth at 10 µM (A549): 2%; growth at 10 µM (NCI-H23): 6%; growth at 10 µM (NCI-H322M): 29%; growth at 10 µM [17]: 5%; growth at 10 µM [18]: -53%; GI50 [19]: 3.67 µM; TGI [19]: 9.13 µM; CC50 [19]: > 100 µM
